Measured values from ChEMBL document CHEMBL1123822, “Lysosomotropic agents. 7. Broad-spectrum antifungal activity of lysosomotropic detergents” (1987).
In brackets after ≈: the same amount, converted by molar mass.

Assays:
Format in all cases: functional
[1] = tested on: Aspergillus fumigatus; assay: The compound was tested for antifungal activity against Aspergillus fumigatus MF4839 using agar dilution assay
Summary of the method: (§1)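 Standardized agar dilution in Kimmig agar with 5% glycerol. Lysosomotropic detergents solubilized in 10% Me₂SO. Twofold serial dilutions in sterile distilled water gave final agar concentrations of 128 to 0.06 μg/mL. Stated error ±1 dilution stage.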

[2] = tested on: Saccharomyces cerevisiae; assay: The compound was tested for antifungal activity against Saccharomyces cerevisiae MY1027 using agar dilution assay
Summary of the method: (§2)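 Standardized agar dilution on Kimmig agar with 5% glycerol. Detergents solubilized in 10% Me2SO; desoxycholate-stabilized amphotericin B diluted and titrated in sterile distilled water. Twofold dilutions in sterile distilled water gave final agar concentrations of 128 to 0.06 μg/mL. Error limit ±1 dilution stage.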

[3] = tested on: Fungi; assay: The compound was evaluated for mean zone diameter (inhibition) against yeast at the concentration of 1000 ug/mL
Summary of the method: (§3)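 Disk diffusion: drug in methanol spotted on 6.2 mm paper disks (25 μL/disk), dried at room temperature, laid on seeded agar, rewet with 25 μL 10% aqueous Me₂SO; zones read after overnight incubation. Unbuffered acidic media (pH ca. 4.5–5.6). Panel of 21 yeasts and 21 filamentous fungi; zones of 0 mm excluded from means.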

[4] = tested on: Kluyveromyces marxianus; assay: The compound was tested for antifungal activity against Candida pseudotropicalis MY1040 using agar dilution assay; summary of the method: as §1
[5] = tested on: Candida tropicalis; assay: The compound was tested for antifungal activity against Candida tropicalis MY1012 using agar dilution assay; summary of the method: as §2
[6] = tested on: Nakaseomyces glabratus; assay: The compound was tested for antifungal activity against Torulopsis glabrata MY1059 using agar dilution assay; summary of the method: as §2
[7] = tested on: Candida albicans; assay: The compound was tested for antifungal activity against Candida stellatoidea MY1017 using agar dilution assay; summary of the method: as §2
[8] = tested on: Aspergillus flavus; assay: The compound was tested for antifungal activity against Aspergillus flavus MF0383 using agar dilution assay; summary of the method: as §1
[9] = tested on: Candida tropicalis; assay: The compound was tested for antifungal activity against Candida tropicalis MY1011 using agar dilution assay; summary of the method: as §2
[10] = tested on: Candida albicans; assay: The compound was tested for antifungal activity against Candida albicans MY1058 using agar dilution assay; summary of the method: as §1
[11] = tested on: Meyerozyma guilliermondii; assay: The compound was tested for antifungal activity against Candida guilliermondii MY1019 using agar dilution assay; summary of the method: as §1
[12] = tested on: Penicillium italicum; assay: The compound was tested for antifungal activity against Penicillium italicum MF2819 using agar dilution assay; summary of the method: as §2
[13] = tested on: Cryptococcus neoformans; assay: The compound was tested for antifungal activity against Cryptococcus neoformans MY1051 using agar dilution assay; summary of the method: as §2
[14] = tested on: Diutina rugosa; assay: The compound was tested for antifungal activity against Candida rugosa MY1022 using agar dilution assay; summary of the method: as §1
[15] = tested on: Saccharomyces cerevisiae; assay: The compound was evaluated for mean zone diameter (inhibition) against yeast at the concentration of 500 ug/mL; summary of the method: as §3
[16] = tested on: Saccharomyces cerevisiae; assay: The compound was evaluated for mean zone diameter (inhibition) against yeast at the concentration of 125 ug/mL
Summary of the method: (§4)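 Filter-paper disk diffusion (6.2 mm disks) with drug in methanol at the stated level, 25 μL per disk. Disks were air-dried at room temperature, laid on seeded agar, rewet with 25 μL 10% aqueous Me₂SO and incubated overnight. Media were unbuffered, pH ca. 4.5–5.6. The panel was 21 yeasts and 21 filamentous fungi. Zones of 0 mm were excluded from means.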

[17] = tested on: Pichia kudriavzevii; assay: The compound was tested for antifungal activity against Candida krusei MY1020 using agar dilution assay; summary of the method: as §1
[18] = tested on: Candida albicans; assay: The compound was tested for antifungal activity against Candida albicans MY0992 using agar dilution assay; summary of the method: as §1
[19] = tested on: Candida albicans; assay: The compound was tested for antifungal activity against Candida albicans MY1055 using agar dilution assay; summary of the method: as §1
[20] = tested on: Candida parapsilosis; assay: The compound was tested for antifungal activity against Candida parapsilosis MY1009 using agar dilution assay; details: Lodderomyces parapsilosis; summary of the method: as §1
[21] = tested on: Saccharomyces cerevisiae; assay: The compound was evaluated for mean zone diameter (inhibition) against yeast at the concentration of 250 ug/mL; summary of the method: as §4
[22] = tested on: Candida albicans; assay: The compound was tested for antifungal activity against Candida albicans MY1013 using agar dilution assay; summary of the method: as §1
[23] = tested on: Candida albicans; assay: The compound was tested for antifungal activity against Candida albicans My1029 using agar dilution assay; summary of the method: as §1
[24] = tested on: Candida parapsilosis; assay: The compound was tested for antifungal activity against Candida parapsilosis MY1010 using agar dilution assay; details: Lodderomyces parapsilosis; summary of the method: as §1
[25] = tested on: Cryptococcus neoformans; assay: The compound was tested for antifungal activity against Cryptococcus neoformans MY1146 using agar dilution assay; summary of the method: as §2

`CC(=O)N1CCN(c2ccc(OCC3COC(Cn4ccnc4)(c4ccc(Cl)cc4Cl)O3)cc2)CC1` (stereo not given) [KETOCONAZOLE] gave an MIC [1] of 1 µg/mL (≈ 1.88 µM), an MIC [2] of 0.5 µg/mL (≈ 0.941 µM) and an Inhibition zone [3] of 27.2 mm. It also gave an MIC [4] of 1 µg/mL (≈ 1.88 µM), an MIC [5] greater than 128 µg/mL and an MIC [6] of 1 µg/mL (≈ 1.88 µM). For the same compound, the MIC [7] was 0.5 µg/mL (≈ 0.941 µM), the MIC [8] was 1 µg/mL (≈ 1.88 µM) and the MIC [9] was 1 µg/mL (≈ 1.88 µM). It also gave an MIC [10] of 0.5 µg/mL (≈ 0.941 µM), an MIC [11] of 0.5 µg/mL (≈ 0.941 µM) and an MIC [12] of 1 µg/mL (≈ 1.88 µM). It also gave an MIC [13] of 0.25 µg/mL (≈ 0.47 µM), an MIC [14] of 0.5 µg/mL (≈ 0.941 µM) and an Inhibition zone [15] of 24.8 mm. It also gave an Inhibition zone [16] of 20.6 mm, an MIC [17] of 1 µg/mL (≈ 1.88 µM) and an MIC [18] of 1 µg/mL (≈ 1.88 µM). The MIC [19] was 0.5 µg/mL (≈ 0.941 µM), the MIC [20] was 4 µg/mL (≈ 7.53 µM) and the Inhibition zone [21] was 23.3 mm. For the same compound, the MIC [22] was 0.5 µg/mL (≈ 0.941 µM), the MIC [23] was 0.5 µg/mL (≈ 0.941 µM) and the MIC [24] was 2 µg/mL (≈ 3.76 µM). It also gave an MIC [25] of 0.5 µg/mL (≈ 0.941 µM).
